Measured values gathered from unrelated publications.
Each line is one published result; the experiments were not run side by side.
Target: Homeodomain-interacting protein kinase 1 (HIPK1, Homo sapiens, UniProt Q86Z02)

| Structure (SMILES) | test | setting | measurement | result |
| --- | --- | --- | --- | --- |
| CCN(CC)CCNC(=O)c1c(C)[nH]c(/C=C2\C(=O)Nc3ccc(F)cc32)c1C | enzyme activity, inhibitor | 0.3 µM | inhibition | 26% |
| Cn1nc(C(F)(F)F)cc1-c1cnc(N2CCc3cc(S(=O)(=O)Nc4c(F)cc(Cl)cc4F)cc(N4CCCC4=O)c32)nc1 | cell-free assay, competition with immobilised ligand | 1 µM | remaining binding | 87% |
| O=C(O)c1ccc2c(c1)nc(NCc1ccccc1)c1ccncc12 | enzyme activity, inhibitor, radiometric | 1 µM | remaining activity | 76% |
| CNC(=O)c1cc(Oc2ccc(NC(=O)Nc3ccc(Cl)c(C(F)(F)F)c3)cc2)ccn1 | enzyme activity, inhibitor | 0.3 µM | inhibition | 14% |
| O=C(O)c1ccc2c(c1)nc(Nc1ccc(F)c(Cl)c1)c1ccncc12 | enzyme activity, inhibitor, radiometric | 1 µM | remaining activity | 8% |
| FC(F)(F)Oc1cccc(-c2cnc3ccc(-c4ccncc4)nn23)c1 | enzyme activity, inhibitor, radiometric | 5 µM | activity vs control | 29% |
| C[C@H](c1ccc(F)cc1)N(Cc1cccc(C(=O)O)c1)C(=O)c1cnc2ccccc2c1 | cell-free assay, competition with immobilised ligand | 1 µM | remaining binding | 100% |
| COc1cc2nccc(Oc3ccc(NC(=O)c4c5n(n(-c6ccc(F)cc6)c4=O)CCCC5)cc3)c2cc1OC | enzyme activity, inhibitor | 0.1 µM | inhibition | 12% |
| Cc1cc(NC(=O)c2cccc3cc(-c4cccc5[nH]nc(N)c45)ccc23)ccc1F | enzyme activity, inhibitor | 0.1 µM | activity vs control | 95% |
| CC(=O)c1c(NS(C)(=O)=O)c2cc(-c3ccc(Cl)cc3)c(-c3ccc(Cl)cc3Cl)nc2n(C)c1=O | cell-free assay, competition with immobilised ligand | 1 µM | remaining binding | 96% |
| CCCS(=O)(=O)Nc1ccc(F)c(C(=O)c2c[nH]c3ncc(-c4ccc(Cl)cc4)cc23)c1F | enzyme activity, inhibitor | 1 µM | inhibition | < 10% |
| O=C(O)c1ccc2c(c1)nc(Nc1cccc(F)c1)c1ncncc12 | enzyme activity, inhibitor, radiometric | 1 µM | remaining activity | 3% |
| CNC(=O)c1ccc(Nc2ncc(C(F)(F)F)c(NCc3nccnc3N(C)S(C)(=O)=O)n2)cc1 | cell-free assay, competition with immobilised ligand | 0.1 µM | remaining binding | 27% |
| N#Cc1cccc(Nc2nc3cc(C(=O)O)ccc3c3cncnc23)c1 | enzyme activity, inhibitor, radiometric | 1 µM | remaining activity | 17% |
| COc1cc(Nc2cnc(C#N)c(O[C@H](C)CN(C)C)n2)ncc1-c1cnn(C)c1 | enzyme activity, inhibitor, radiometric | 1 µM | remaining activity | 95% |
| COc1cc2ncnc(Nc3ccc(Oc4ccccc4)c(C)c3C)c2cc1OC | enzyme activity, inhibitor | 1 µM | inhibition | 3% |
| O=C(O)c1ccc2c(c1)nc(NCCc1cccc(F)c1)c1ccncc12 | enzyme activity, inhibitor, radiometric | 1 µM | remaining activity | 13% |
| O=C(NCc1ncc(C(F)(F)F)cc1Cl)c1ccc2c(c1)C1(CCS(=O)(=O)CC1)[C@@H](C1CC1)N2S(=O)(=O)c1ccc(F)cc1 | cell-free assay, competition with immobilised ligand | 1 µM | remaining binding | 70% |
| O=C(O)c1ccc2c(c1)nc(NCCc1ccccc1)c1ncncc12 | enzyme activity, inhibitor, radiometric | 1 µM | remaining activity | 18% |
| COc1cc(/C=C/C(=O)CC(=O)/C=C/c2ccc(O)c(OC)c2)ccc1O | enzyme activity, inhibitor | 1 µM | activity vs control | 44% |
| O=C(O)c1ccc2c(c1)nc(NCCc1ccccc1)c1ccncc12 | enzyme activity, inhibitor, radiometric | 1 µM | remaining activity | 12% |
| O=C1NC(=O)c2cc(Nc3ccc(F)cc3)c(Nc3ccc(F)cc3)cc21 | cell-free assay | 0.5 µM | remaining signal | 102% |
| FC(F)c1nc2ccccc2n1-c1nc(N2CCOCC2)nc(N2CCOCC2)n1 | enzyme activity, inhibitor | 10 µM | remaining activity | 100% |
| CO[C@@H](C)c1c(Nc2ccc([C@@H](N(C)C(=O)C3CCS(=O)(=O)CC3)C(F)(F)F)cc2)cnc2cc(Cl)nn12 | cell-free assay, competition with immobilised ligand | 1 µM | remaining binding | 56% |
| O=C1Nc2ccc(Cl)cc2C1=Cc1cc(Cl)c(O)c(Cl)c1 | cell-free assay | 0.5 µM | remaining signal | 102% |
| O=C(O)c1ccc2c(c1)nc(Nc1ccc3ccccc3c1)c1ncncc12 | enzyme activity, inhibitor, radiometric | 1 µM | remaining activity | 1% |
| CCC(=O)N[C@H]1CC[C@@H](C(=O)N(C)c2ccc(-c3nc4ccccc4o3)cc2)C1 | cell-free assay, competition with immobilised ligand | 1 µM | remaining binding | 80% |
| Cc1ccc(Nc2nccc(N(C)c3ccc4c(C)n(C)nc4c3)n2)cc1S(N)(=O)=O | enzyme activity, inhibitor | 10 µM | inhibition | 21% |
| COCCOc1nc(-c2ccc(Cl)nc2)nc2c1CN(C(=O)c1ncn3ccccc13)CC2 | cell-free assay, competition with immobilised ligand | 0.1 µM | remaining binding | 90% |
| Cc1ccc(C(=O)NCc2ccsc2)cc1C#Cc1cn(C(C)C)c2ncnc(N)c12 | enzyme activity, inhibitor | 1 µM | activity vs control | 106% |
